Published values pooled from the literature.
Compare with care: the assays were run in different laboratories.
HDAC8: Histone deacetylase 8 (HDAC8, Homo sapiens, UniProt Q9BY41)
ALOX5: Polyunsaturated fatty acid 5-lipoxygenase (ALOX5, Homo sapiens, UniProt P09917)
HTR1D: 5-hydroxytryptamine receptor 1D (HTR1D, Homo sapiens, UniProt P28221)
OPRM1: Mu-type opioid receptor (OPRM1, Homo sapiens, UniProt P35372)

SMILES	target	assay	system	setting	inhibition
CCOC(=O)C1=C(C)NC(c2ccccc2)=C(C(=O)OCc2ccccc2)C1C#Cc1ccccc1 (stereo not shown)	Adenosine receptor A3 (Mus musculus, UniProt Q61618)	ligand displacement, radioligand		10 µM, cell membranes	32%
CC(=O)OC1c2c(ccc3ccc(=O)oc23)OC(C)(C)C1OC(=O)C(C)(O)C(C)O (stereo not shown)	HDAC8	enzyme activity, inhibitor		10 µM	41.2%
COc1cc(NC(C)=O)c(Cl)cc1C(=O)Nc1nccs1	Substance-K receptor (TACR2, Homo sapiens, UniProt P21452)	cell-free assay		10 µM	20%
O=c1cc(-c2ccc(O)c(O)c2)oc2cc(O)cc(O)c12	HDAC8	enzyme activity, inhibitor		10 µM	67.2%
Cc1occ(O)c(=O)c1C(=O)O	ALOX5	enzyme activity, inhibitor, fluorescence		1 mM	> 70%
CCCNc1nc2ccccc2n1Cc1ccc(Cl)cc1	HTR1D	cell-free assay		10 µM	-20.3%
O=C(c1ccc(F)cc1)N(Cc1ccccc1)C1CCCCC1	OPRM1	ligand displacement		10 µM	6%
CCn1ccc(=S)c(O)c1C	ALOX5	enzyme activity, inhibitor, fluorescence		1 mM	> 70%
CCN(CC)c1ccc(C2Nc3ccc(C(=O)c4ccccc4)cc3NC3=C2C(=O)CC(C)(C)C3)cc1 (stereo not shown)	HTR1D	ligand displacement, radioligand		10 µM	25%
COc1cc2c3c(c1OC)-c1cc4c(cc1CC3N(C)CC2c1ccccc1)OCO4 (stereo not shown)	HTR1D	ligand displacement, radioligand		10 µM	< 50%
C/C=C(/C)C(=O)O[C@@H]1[C@H](OC(C)=O)c2c(ccc3ccc(=O)oc23)OC1(C)C	HDAC8	enzyme activity, inhibitor		10 µM	40.9%
Oc1cccc(Nc2nc(-c3ccc(F)cc3F)cs2)c1	OPRM1	ligand displacement		10 µM	14.2%
CCN1CCN(Cc2ccc(NC(=O)c3ccc(C)c(/C=C/c4cnc5[nH]ccc5c4OC)c3)cc2C(F)(F)F)CC1	Mitogen-activated protein kinase kinase kinase 4 (MAP3K4, Homo sapiens, UniProt Q9Y6R4)	target engagement in cells, inhibitor, chemoproteomics	A-375	50 nM	-0.65%
CC(=O)O[C@@H]1c2c(ccc3ccc(=O)oc23)OC(C)(C)[C@@H]1OC(=O)C1(C)OC1C (stereo partly shown)	HDAC8	enzyme activity, inhibitor		10 µM	43.5%
COc1cc(Cl)c(C(=O)N[C@@H](CN[C@H]2CC[C@@H](N)CC2)Cc2ccc(C#N)cc2)cc1-c1ccc(CN[C@H](C)c2ccc(C)cc2)o1	Somatostatin receptor type 4 (SSTR4, Homo sapiens, UniProt P31391)	calcium signal, antagonist		10 µM	12%
CN(C)C1CCN(CC#Cc2nn(C3CCCC3)c3nc(NCc4ccccc4)ncc23)C1 (stereo not shown)	G protein-coupled receptor kinase 4 (GRK4, Homo sapiens, UniProt P32298)	enzyme activity, inhibitor, FRET		0.1 µM	7%
